Measured values taken from ChEMBL document CHEMBL4270541, “Synthesis and antimicrobial evaluation of amino sugar-based naphthoquinones and isoquinoline-5,8-diones and their halogenated compounds” (Eur J Med Chem, 2018).
Converted amounts (≈) assume the structure as drawn. The source made the active and inactive calls. No cut-off for these calls is given here.

Columns and labels:
Enterococcus faecalis = test: Antimicrobial activity against Enterococcus faecalis INCQS 00234 ATCC 29212 assessed as zone of inhibition at 5 mg/ml after 18 to 24 hrs by disc diffusion method; assay type: functional; conditions: ATCC 29212 INCQS 00234, read-out: IZ
Staphylococcus aureus [1] = test: Antimicrobial activity against Staphylococcus aureus INCQS 00015 ATCC 25923 assessed as zone of inhibition at 5 mg/ml after 18 to 24 hrs by disc diffusion method; assay type: functional; conditions: read-out: IZ
[2] = test system: Staphylococcus epidermidis; test: Antimicrobial activity against Staphylococcus epidermidis INCQS 00016 ATCC 12228 assessed as zone of inhibition at 5 mg/ml after 18 to 24 hrs by disc diffusion method; assay type: functional; conditions: ATCC 12228 INCQS 00016, read-out: IZ
Staphylococcus simulans [3] = test: Antimicrobial activity against Staphylococcus simulans INCQS 00254 ATCC 27851 assessed as zone of inhibition at 5 mg/ml after 18 to 24 hrs by disc diffusion method; assay type: functional; conditions: read-out: IZ
Staphylococcus aureus [4] = test: Antimicrobial activity against methicillin-resistant Staphylococcus aureus BMB9393 assessed as zone of inhibition at 5 mg/ml after 18 to 24 hrs by disc diffusion method; assay type: functional; conditions: read-out: IZ
Escherichia coli [5] = test: Antimicrobial activity against Escherichia coli INCQS 00033 ATCC 25922 assessed as zone of inhibition at 5 mg/ml after 18 to 24 hrs by disc diffusion method; assay type: functional; conditions: ATCC 25922 INCQS 00033, read-out: IZ
Proteus mirabilis = test: Antimicrobial activity against Proteus mirabilis INCQS 00095 ATCC 15290 assessed as zone of inhibition at 5 mg/ml after 18 to 24 hrs by disc diffusion method; assay type: functional; conditions: read-out: IZ
Klebsiella pneumoniae = test: Antimicrobial activity against Klebsiella pneumoniae INCQS 00083 ATCC 4352 assessed as zone of inhibition at 5 mg/ml after 18 to 24 hrs by disc diffusion method; assay type: functional; conditions: read-out: IZ
Pseudomonas aeruginosa [6] = test: Antimicrobial activity against Pseudomonas aeruginosa INCQS 00099 ATCC 27853 assessed as zone of inhibition at 5 mg/ml after 18 to 24 hrs by disc diffusion method; assay type: functional; conditions: read-out: IZ
[7] = test system: Staphylococcus epidermidis; test: Antimicrobial activity against Staphylococcus epidermidis INCQS 00016 ATCC 12228 after 24 hrs by microdilution assay; assay type: functional; conditions: ATCC 12228 INCQS 00016, 24 h
[8] = test system: Staphylococcus epidermidis; test: Ratio of MBC99.9 to MIC for Staphylococcus epidermidis INCQS 00016 ATCC 12228; assay type: functional, ATCC 12228 INCQS 00016
In short: (§1)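 MBC/MIC ratio from the 24 h, 37°C microdilution MIC and the agar-plating MBC (99.9% growth inhibition). A ratio ≤2 was classed as bactericidal and ≥4 as bacteriostatic.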

[9] = test system: Staphylococcus epidermidis; test: Bactericidal activity against Staphylococcus epidermidis INCQS 00016 ATCC 12228 incubated for 24 hrs followed by transfer of microbial suspension to agar plates and measured after 24 hrs post transfer by resazurin dye-based colorimetric analysis; assay type: functional; conditions: ATCC 12228 INCQS 00016, 24 h, read-out: MBC99.9
In short: (§2)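 For MBC, 10 µL from each clear MIC well was plated on agar and incubated 24 h at 37°C. MBC is the minimum concentration inhibiting 99.9% of growth. […] Triplicate.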

[10] = Hemolytic activity against human erythrocytes assessed as hemolysis at 200 ug/ml after 3 hrs by spectrophotometric analysis relative to control; assay type: ADME, cell-based, Erythrocyte; conditions: read-out: Activity
In short: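 Erythrocytes collected in citrate tubes, washed three times with PBS pH 7.4 by centrifugation and resuspended in PBS. Incubated with compounds at 200 µg/mL for 3 h at 37°C. Released hemoglobin was read in the supernatant at 545 nm against 1% Triton X-100 (complete lysis) and 1% DMSO (negative control). Below 10% hemolysis was taken as hemocompatible. Three independent experiments.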

Staphylococcus aureus [11] = test: Antimicrobial activity against Staphylococcus aureus INCQS 00015 ATCC 25923 at 256 ug/ml after 24 hrs by microdilution assay; assay type: functional, organism-based
Staphylococcus simulans [12] = test: Antimicrobial activity against Staphylococcus simulans INCQS 00254 ATCC 27851 at 256 ug/ml after 24 hrs by microdilution assay; assay type: functional, organism-based
Staphylococcus aureus [13] = test: Antimicrobial activity against methicillin-resistant Staphylococcus aureus BMB9393 at 256 ug/ml after 24 hrs by microdilution assay; assay type: functional, organism-based
Escherichia coli [14] = test: Antimicrobial activity against Escherichia coli INCQS 00033 ATCC 25922 at 256 ug/ml after 24 hrs by microdilution assay; assay type: functional, organism-based; conditions: ATCC 25922 INCQS 00033
Pseudomonas aeruginosa [15] = test: Antimicrobial activity against Pseudomonas aeruginosa INCQS 00099 ATCC 27853 at 256 ug/ml after 24 hrs by microdilution assay; assay type: functional, organism-based
Staphylococcus aureus [16] = test: Bactericidal activity against Staphylococcus aureus INCQS 00015 ATCC 25923 at 256 ug/ml incubated for 24 hrs followed by transfer of microbial suspension to agar plates and measured after 24 hrs post transfer by resazurin dye-based colorimetric analysis; assay type: functional, organism-based; in short: as §2
Staphylococcus simulans [17] = test: Bactericidal activity against Staphylococcus simulans INCQS 00254 ATCC 27851 at 256 ug/ml incubated for 24 hrs followed by transfer of microbial suspension to agar plates and measured after 24 hrs post transfer by resazurin dye-based colorimetric analysis; assay type: functional, organism-based; in short: as §2
Staphylococcus aureus [18] = test: Bactericidal activity against methicillin-resistant Staphylococcus aureus BMB9393 at 256 ug/ml incubated for 24 hrs followed by transfer of microbial suspension to agar plates and measured after 24 hrs post transfer by resazurin dye-based colorimetric analysis; assay type: functional, organism-based
In short: (§3)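 From MIC wells with no visible growth, 10 µL is transferred to agar plates and incubated 24 h at 37°C. MBC is the minimum concentration inhibiting 99.9% of growth. […] Triplicate.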

Escherichia coli [19] = test: Bactericidal activity against Escherichia coli INCQS 00033 ATCC 25922 at 256 ug/ml incubated for 24 hrs followed by transfer of microbial suspension to agar plates and measured after 24 hrs post transfer by resazurin dye-based colorimetric analysis; assay type: functional, organism-based; conditions: ATCC 25922 INCQS 00033; in short: as §2
Pseudomonas aeruginosa [20] = test: Bactericidal activity against Pseudomonas aeruginosa INCQS 00099 ATCC 27853 at 256 ug/ml incubated for 24 hrs followed by transfer of microbial suspension to agar plates and measured after 24 hrs post transfer by resazurin dye-based colorimetric analysis; assay type: functional, organism-based; in short: as §2
Staphylococcus aureus [21] = test: Ratio of MBC99.9 to MIC for Staphylococcus aureus INCQS 00015 ATCC 25923; assay type: functional; in short: as §1
Staphylococcus aureus [22] = test: Antimicrobial activity against Staphylococcus aureus INCQS 00015 ATCC 25923 after 24 hrs by microdilution assay; assay type: functional; conditions: INCQS 00015 ATCC 25923, 24 h
Staphylococcus simulans [23] = test: Antimicrobial activity against Staphylococcus simulans INCQS 00254 ATCC 27851 after 24 hrs by microdilution assay; assay type: functional; conditions: INCQS 00254 ATCC 27851, 24 h
Staphylococcus aureus [24] = test: Bactericidal activity against Staphylococcus aureus INCQS 00015 ATCC 25923 incubated for 24 hrs followed by transfer of microbial suspension to agar plates and measured after 24 hrs post transfer by resazurin dye-based colorimetric analysis; assay type: functional; conditions: INCQS 00015 ATCC 25923, 24 h, read-out: MBC99.9; in short: as §3
Staphylococcus simulans [25] = test: Bactericidal activity against Staphylococcus simulans INCQS 00254 ATCC 27851 incubated for 24 hrs followed by transfer of microbial suspension to agar plates and measured after 24 hrs post transfer by resazurin dye-based colorimetric analysis; assay type: functional; conditions: INCQS 00254 ATCC 27851, 24 h, read-out: MBC99.9; in short: as §2
Staphylococcus simulans [26] = test: Ratio of MBC99.9 to MIC for Staphylococcus simulans INCQS 00254 ATCC 27851; assay type: functional; in short: as §1

COC(=O)c1c(C)nc(C)c2c1C(=O)C=C(NC[C@H]1O[C@@H]3OC(C)(C)O[C@@H]3[C@H]1O)C2=O
zone of inhibition at 5000 µg/mL (Enterococcus faecalis): 0 mm
zone of inhibition at 5000 µg/mL (Staphylococcus aureus [1]): 0 mm
zone of inhibition at 5000 µg/mL [2]: 10 mm
zone of inhibition at 5000 µg/mL (Staphylococcus simulans [3]): 0 mm
zone of inhibition at 5000 µg/mL (Staphylococcus aureus [4]): 0 mm
zone of inhibition at 5000 µg/mL (Escherichia coli [5]): 0 mm
zone of inhibition at 5000 µg/mL (Proteus mirabilis): 0 mm
zone of inhibition at 5000 µg/mL (Klebsiella pneumoniae): 0 mm
zone of inhibition at 5000 µg/mL (Pseudomonas aeruginosa [6]): 0 mm
MIC [7]: 256 µg/mL (≈ 592 µM)
Ratio [8]: 1
MBC [9]: 256 µg/mL (≈ 592 µM)
hemolysis at 3 h, 200 ug/ml [10]: < 10%
Activity (Staphylococcus aureus [11]): inactive
Activity (Staphylococcus simulans [12]): inactive
Activity (Staphylococcus aureus [13]): inactive
Activity (Escherichia coli [14]): inactive
Activity (Pseudomonas aeruginosa [15]): inactive
Activity (Staphylococcus aureus [16]): inactive
Activity (Staphylococcus simulans [17]): inactive
Activity (Staphylococcus aureus [18]): inactive
Activity (Escherichia coli [19]): inactive
Activity (Pseudomonas aeruginosa [20]): inactive

COC(=O)c1c(C)nc(C)c2c1C(=O)C(Cl)=C(N)C2=O
zone of inhibition at 5000 µg/mL (Enterococcus faecalis): 0 mm
zone of inhibition at 5000 µg/mL (Staphylococcus aureus [1]): 15 mm
zone of inhibition at 5000 µg/mL [2]: 18 mm
zone of inhibition at 5000 µg/mL (Staphylococcus simulans [3]): 16 mm
zone of inhibition at 5000 µg/mL (Staphylococcus aureus [4]): 12 mm
zone of inhibition at 5000 µg/mL (Escherichia coli [5]): 0 mm
zone of inhibition at 5000 µg/mL (Proteus mirabilis): 0 mm
zone of inhibition at 5000 µg/mL (Klebsiella pneumoniae): 0 mm
zone of inhibition at 5000 µg/mL (Pseudomonas aeruginosa [6]): 0 mm
Ratio (Staphylococcus aureus [21]): 1
MIC (Staphylococcus aureus [22]): 64 µg/mL (≈ 217 µM)
MIC [7]: 32 µg/mL (≈ 109 µM)
MIC (Staphylococcus simulans [23]): 32 µg/mL (≈ 109 µM)
Ratio [8]: 1
MBC (Staphylococcus aureus [24]): 64 µg/mL (≈ 217 µM)
MBC [9]: 32 µg/mL (≈ 109 µM)
MBC (Staphylococcus simulans [25]): 32 µg/mL (≈ 109 µM)
Ratio (Staphylococcus simulans [26]): 1
hemolysis at 3 h, 200 ug/ml [10]: 10.1 to 14.4%
Activity (Staphylococcus aureus [13]): inactive
Activity (Escherichia coli [14]): inactive
Activity (Pseudomonas aeruginosa [15]): inactive
Activity (Staphylococcus aureus [18]): inactive
Activity (Escherichia coli [19]): inactive
Activity (Pseudomonas aeruginosa [20]): inactive

CN[C@H](CC(C)C)C(=O)N[C@H]1C(=O)N[C@@H](CC(N)=O)C(=O)N[C@H]2C(=O)N[C@H]3C(=O)N[C@H](C(=O)N[C@H](C(=O)O)c4cc(O)cc(O)c4-c4cc3ccc4O)[C@H](O)c3ccc(c(Cl)c3)Oc3cc2cc(c3O[C@@H]2O[C@H](CO)[C@@H](O)[C@H](O)[C@H]2O[C@H]2C[C@](C)(N)[C@H](O)[C@H](C)O2)Oc2ccc(cc2Cl)[C@H]1O [VANCOMYCIN]
zone of inhibition at 5000 µg/mL (Enterococcus faecalis): 16 mm
zone of inhibition at 5000 µg/mL (Staphylococcus aureus [1]): 16 mm
zone of inhibition at 5000 µg/mL [2]: 15 mm
zone of inhibition at 5000 µg/mL (Staphylococcus simulans [3]): 16 mm
zone of inhibition at 5000 µg/mL (Staphylococcus aureus [4]): 14 mm
MIC (Staphylococcus simulans [23]): 2 µg/mL (≈ 1.38 µM)
